How the values were obtained:
Smooth muscle of trachea [1] = test: Anti-asthmatic activity in guinea pig tracheal smooth muscle ring assessed as reduction in acetylcholine-induced muscle contractions after 60 mins; assay type: functional, tissue-based; conditions: Cavia porcellus
In short: (§1)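 Guinea pig tracheal rings were held in Krebs-Henseleit at 36.5±0.5°C under 95% O2/5% CO2, at 1.0 g resting tension with 60-min equilibration. Isometric tension was recorded after acetylcholine-induced contraction. The read-out was percentage change in smooth muscle tension with compound, as means±S.D (n=10).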

Smooth muscle of trachea [2] = test: Anti-asthmatic activity in guinea pig tracheal smooth muscle ring assessed as reduction in acetylcholine-induced muscle contractions by measuring muscle relaxation at 1.25 mmol/l after 60 mins (reference value: 13.59 +/- 9.14%); assay type: functional, Cavia porcellus; set-up: scale not given: the % may be the effect or the level left; in short: as §1
Smooth muscle of trachea [3] = test: Anti-asthmatic activity in guinea pig tracheal smooth muscle ring assessed as reduction in acetylcholine-induced muscle contractions by measuring muscle relaxation at 0.75 mmol/l after 60 mins (reference value: 7.73 +/- 4.81%); assay type: functional, Cavia porcellus; set-up: scale not given: the % may be the effect or the level left; in short: as §1
Rattus norvegicus [4] = test: Anti-asthmatic activity in ovalbumin-induced asthmatic Sprague-Dawley rat model assessed as IL-17 levels in serum at 0.5 mg/kg, po co-administered with OVA from day 15 to 21 of experiment period (reference value: 16.85 +/- 1.13 pg/ml)
Rattus norvegicus [5] = test: Anti-asthmatic activity in ovalbumin-induced asthmatic Sprague-Dawley rat model assessed as improvement in lung function by measuring dynamic compliance of the airway at 0.5 mg/kg, po co-administered with OVA from day 15 to 21 of experiment period (reference value: 0.46 +/- 0.17)
Rattus norvegicus [6] = test: Anti-asthmatic activity in ovalbumin-induced asthmatic Sprague-Dawley rat model assessed as improvement in lung function by measuring airway resistance at 0.5 mg/kg, po co-administered with OVA from day 15 to 21 of experiment period (reference value: 67.33 +/- 10.54)
Rattus norvegicus [7] = test: Anti-asthmatic activity in ovalbumin-induced asthmatic Sprague-Dawley rat model assessed as IL-14 levels in serum at 0.5 mg/kg, po co-administered with OVA from day 15 to 21 of experiment period (reference value: 16.04 +/- 1.41 pg/ml)
[8] = target: Adrenergic receptor beta (Rattus norvegicus) (UniProt P18090+P10608+P26255); test: Agonist activity at beta-adrenergic receptor in rat airway smooth muscle cells assessed as reduction in acetylcholine-induced muscle contractions by measuring cAMP levels after 18 hrs post acetylcholine stimulation by ELISA (reference value: 8.402 +/- 0.041 nmol/l); assay type: functional
In short: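 Rat airway smooth muscle cells (passages 4–6) were seeded at 5×10^4/mL and grown for 48 h. They were stimulated with acetylcholine 0.33 mmol/L for 4 h, then exposed to compound for 18 h. Cells were trypsinized (0.25%, 2 min) and sonicated, and cAMP in the supernatant was measured by ELISA.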

Rattus norvegicus [9] = test: Anti-asthmatic activity in ovalbumin-induced asthmatic Sprague-Dawley rat model assessed as IL-17 levels in serum at 1 g/kg, po co-administered with OVA from day 15 to 21 of experiment period (reference value: 16.85 +/- 1.13 pg/ml); assay type: functional
Rattus norvegicus [10] = test: Anti-asthmatic activity in ovalbumin-induced asthmatic Sprague-Dawley rat model assessed as improvement in lung function by measuring airway resistance at 1 g/kg, po co-administered with OVA from day 15 to 21 of experiment period (reference value: 67.33 +/- 10.54); assay type: functional
Rattus norvegicus [11] = test: Anti-asthmatic activity in ovalbumin-induced asthmatic Sprague-Dawley rat model assessed as improvement in lung function by measuring dynamic compliance of the airway at 1 g/kg, po co-administered with OVA from day 15 to 21 of experiment period (reference value: 0.46 +/- 0.17); assay type: functional
Rattus norvegicus [12] = test: Anti-asthmatic activity in ovalbumin-induced asthmatic Sprague-Dawley rat model assessed as IL-14 levels in serum at 1 g/kg, po co-administered with OVA from day 15 to 21 of experiment period (reference value: 16.04 +/- 1.41 pg/ml); assay type: functional
Rattus norvegicus [13] = test: Anti-asthmatic activity in ovalbumin-induced asthmatic Sprague-Dawley rat model assessed as IL-17 levels in serum at 1.6 g/kg, po co-administered with OVA from day 15 to 21 of experiment period (reference value: 16.85 +/- 1.13 pg/ml); assay type: functional
Rattus norvegicus [14] = test: Anti-asthmatic activity in ovalbumin-induced asthmatic Sprague-Dawley rat model assessed as IL-14 levels in serum at 1.6 g/kg, po co-administered with OVA from day 15 to 21 of experiment period (reference value: 16.04 +/- 1.41 pg/ml); assay type: functional
Rattus norvegicus [15] = test: Anti-asthmatic activity in ovalbumin-induced asthmatic Sprague-Dawley rat model assessed as improvement in lung function by measuring airway resistance at 1.6 g/kg, po co-administered with OVA from day 15 to 21 of experiment period (reference value: 67.33 +/- 10.54); assay type: functional
Rattus norvegicus [16] = test: Anti-asthmatic activity in ovalbumin-induced asthmatic Sprague-Dawley rat model assessed as improvement in lung function by measuring dynamic compliance of the airway at 1.6 g/kg, po co-administered with OVA from day 15 to 21 of experiment period (reference value: 0.46 +/- 0.17); assay type: functional

Activity [8]	Compound	Activity (Smooth muscle of trachea [1])	Activity (Smooth muscle of trachea [2])	Activity (Smooth muscle of trachea [3])	also measured
–	CC1=CCC(C(C)(C)OC(=O)CN2CCCCC2)CC1 (stereo not given)	Dose-dependent effect	–	–	–
–	CCC(=O)OC(C)(C)C1CC=C(C)CC1 (stereo not given)	Dose-dependent effect	23.22%	18.18%	–
–	CCCC(=O)OC(C)(C)C1CC=C(C)CC1 (stereo not given)	Dose-dependent effect	25.47%	21.2%	–
–	CC(=O)OCC(=O)[C@@]1(O)[C@H](C)C[C@H]2[C@@H]3CCC4=CC(=O)C=C[C@]4(C)[C@@]3(F)[C@@H](O)C[C@@]21C [DEXAMETHASONE ACETATE]	–	–	–	Activity (Rattus norvegicus [4]): 16.06 pg/mL; Activity (Rattus norvegicus [5]): 0.66; Activity (Rattus norvegicus [6]): 41.51; Activity (Rattus norvegicus [7]): 14.31 pg/mL
8.94 nmol/L	CC1=CCC(C(C)(C)OC(=O)CN(CCO)CCO)CC1 (stereo not given)	Dose-dependent effect	–	–	–
–	CCCCCCCCCCCCCC(=O)OC(C)(C)C1CC=C(C)CC1 (stereo not given)	Dose-dependent effect	–	–	–
–	CC1=CCC(C(C)(C)OC(=O)CO[N+](=O)[O-])CC1 (stereo not given)	Dose-dependent effect	–	–	–
–	CC1CCC(C(C)(C)O)CC1 (stereo not given)	Dose-dependent effect	–	–	–
8.51 nmol/L	CC1=CCC(C(C)(C)O)CC1 (stereo not given)	Dose-dependent effect	–	–	Activity (Rattus norvegicus [9]): 16.19 pg/mL; Activity (Rattus norvegicus [10]): 60.57; Activity (Rattus norvegicus [11]): 0.53; Activity (Rattus norvegicus [12]): 15.5 pg/mL
–	CC(=O)OC(C)(C)C1CC=C(C)CC1 (stereo not given)	Dose-dependent effect	47.72%	34.35%	–
–	CC1=CCC(C(C)(C)OC(=O)CN2CCC(=O)CC2)CC1 (stereo not given)	Dose-dependent effect	–	–	–
–	CC1=CCC(C(C)(C)OC=O)CC1 (stereo not given)	Dose-dependent effect	21.57%	14.62%	–
8.81 nmol/L	CC1=CCC(C(C)(C)OC(=O)CN2CCOCC2)CC1 (stereo not given)	Dose-dependent effect	–	–	–
8.98 nmol/L	CC1=CCC(C(C)(C)OC(=O)CN2CCC(O)CC2)CC1 (stereo not given)	Dose-dependent effect	–	–	–
–	CC1=CCC(C(C)(C)OC(=O)C(C)C)CC1 (stereo not given)	Dose-dependent effect	22.79%	19.88%	–
8.76 nmol/L	CC1=CCC(C(C)(C)OC(=O)CSCC(O)CO)CC1 (stereo not given)	Dose-dependent effect	65.29%	34.84%	–
–	CCCCCCCCCCCCCCCCCC(=O)OC(C)(C)C1CC=C(C)CC1 (stereo not given)	Dose-dependent effect	–	–	–
9.53 nmol/L	CCN(CC)CC(=O)OC(C)(C)C1CC=C(C)CC1 (stereo not given)	Dose-dependent effect	–	–	–
–	CC1=CCC(C(C)(C)OC(=O)C(C)(C)C)CC1 (stereo not given)	Dose-dependent effect	28.02%	25.49%	–
9.01 nmol/L	CC1=CCC(C(C)(C)OC(=O)CN(C)CCO)CC1 (stereo not given)	Dose-dependent effect	–	–	Activity (Rattus norvegicus [13]): 16.35 pg/mL; Activity (Rattus norvegicus [14]): 15.66 pg/mL; Activity (Rattus norvegicus [15]): 51.69; Activity (Rattus norvegicus [16]): 0.84
8.82 nmol/L	CC1=CCC(C(C)(C)OC(=O)CSCCO)CC1 (stereo not given)	Dose-dependent effect	–	–	Activity (Rattus norvegicus [13]): 15.09 pg/mL; Activity (Rattus norvegicus [14]): 14 pg/mL; Activity (Rattus norvegicus [15]): 41.69; Activity (Rattus norvegicus [16]): 0.88

Compound	Activity [8]	Activity (Smooth muscle of trachea [1])	Activity (Smooth muscle of trachea [2])	Activity (Smooth muscle of trachea [3])	also measured
Cn1c(=O)c2[nH]cnc2n(C)c1=O	8.6 nmol/L	Dose-dependent effect	–	–	–

Source: ChEMBL document CHEMBL4138217, “Discovery of a novel series of α-terpineol derivatives as promising anti-asthmatic agents: Their design, synthesis, and biological evaluation” (2018)
